Published values from different studies.
MPO: Myeloperoxidase (MPO, Homo sapiens, UniProt P05164)
SLC6A2: Sodium-dependent noradrenaline transporter (SLC6A2, Homo sapiens, UniProt P23975)
CHEK2: Serine/threonine-protein kinase Chk2 (CHEK2, Homo sapiens, UniProt O96017)

Compound	target	assay	test system	setting	endpoint	result
NC/C(=C\F)COc1cccc(Cn2c(=S)[nH]c(=O)c3[nH]cnc32)c1	MPO	enzyme activity, inhibitor, fluorescence		3 µM	inhibition	99.7%
Cc1cc(O)c(-c2ccc([C@@H](C)CN(C)C)cc2)c2c1[nH]c(=O)c1sccc12	Peripheral plasma membrane protein CASK (CASK, Homo sapiens, UniProt O14936)	cell-free assay, inhibitor		0.1 µM, lysate	inhibition	3.12%
CCOC(=O)[C@@]12C[C@@H]1[C@@H](n1cnc3c(NCCO)nc(C#Cc4ccc(Cl)s4)nc31)[C@H](O)[C@@H]2O	SLC6A2	ligand displacement, radioligand		10 µM	inhibition	15%
CC(C)OCCn1c(=S)[nH]c(=O)c2[nH]ccc21	MPO	enzyme activity, inhibitor		0.156 µM	remaining activity	93.7%
CCOC(=O)[C@@]12C[C@@H]1[C@@H](n1cnc3c(NCCCCCc4ccccc4)nc(C#Cc4ccc(Cl)s4)nc31)[C@H](O)[C@@H]2O	SLC6A2	transporter uptake, inhibitor, radiometric	HEK293	10 µM	inhibition	0%
COc1ccc2oc(-c3ccc4nc(N)oc4c3)c/c(=N\c3ccccc3NC(=O)CCN)c2c1	CHEK2	binding		1 µM	remaining binding	76%
N#CC[C@@]12C[C@@H]1[C@@H](n1cnc3c(NCc4cccc(Cl)c4)nc(C#Cc4ccc(Cl)s4)nc31)[C@H](O)[C@@H]2O	SLC6A2	ligand displacement, radioligand		10 µM	inhibition	76%
C1=C/COCc2cc(ccc2OCCN2CCCC2)Nc2nccc(n2)-c2cccc(c2)COC/1	Fibroblast growth factor receptor 1 (FGFR1, Homo sapiens, UniProt P11362)	binding		0.1 µM	remaining binding	88%
CCCCC(=O)Nc1ccc(-c2ccc3ncn(CCC)c(=O)c3c2)cn1	CHEK2	binding, competition with immobilised ligand		0.5 µM	remaining binding	96%
